Data published in ChEMBL document CHEMBL2321763, “The role of the acidity of N-heteroaryl sulfonamides as inhibitors of bcl-2 family protein-protein interactions” (ACS Med Chem Lett, 2013).
In brackets after ≈: the same amount, converted by molar mass.

What was measured:
Toledo = experiment: Induction of apoptosis in human Toledo cells; format: functional; settings: read-out: LD50 (the source's name)
[1] = Solubility of compound in fasted state simulated intestinal fluid
Bcl-2-like protein 1 = Bcl-2-like protein 1 (Homo sapiens, UniProt Q07817); experiment: Inhibition of Bcl-xL/BAK (unknown origin) interaction
[2] = molecular target: T1, Apoptosis regulator Bcl-2 (Homo sapiens, UniProt P10415); experiment: Inhibition of Bcl-2/biotinylated BAK (unknown origin) interaction incubated for 1 hr by surface plasmon resonance analysis
[3] = molecular target: T1, Apoptosis regulator Bcl-2; experiment: Binding affinity to Bcl-2 (unknown origin) by surface plasmon resonance analysis
[4] = Oral bioavailability in Sprague-Dawley rat at 10 mg/kg; format: ADME, organism-based; settings: in vivo
Method in brief: (§1)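 Rats got a single 1 mg/kg iv dose for plasma clearance, AUC and Vdss, and a 10 mg/kg po dose for oral bioavailability (%F). The vehicle was a solution of either 10% PG, 5% cremophor EL and 85% citrate buffer, or 10% PG, Solutol and 40% water for injection.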

Rattus norvegicus = experiment: AUC in Sprague-Dawley rat at 1 mg/kg, iv; format: ADME, organism-based, Plasma; design: dose 1 mg/kg, route intravenous; settings: in vivo; method in brief: as §1
[5] = Volume of distribution at steady state in Sprague-Dawley rat at 1 mg/kg, iv and 10 mg/kg, po; format: ADME, organism-based; settings: in vivo, read-out: Vdss; method in brief: as §1
[6] = Clearance in Sprague-Dawley rat plasma at 1 mg/kg, iv; format: ADME, organism-based; design: dose 1 mg/kg, route intravenous; method in brief: as §1
[7] = Ratio of compound solubility to ABT-737 solubility in fasted state simulated intestinal fluid; format: physicochemical; settings: simulated gi fluid

Bcl-2-like protein 1, sequence (Q07817 whole entry): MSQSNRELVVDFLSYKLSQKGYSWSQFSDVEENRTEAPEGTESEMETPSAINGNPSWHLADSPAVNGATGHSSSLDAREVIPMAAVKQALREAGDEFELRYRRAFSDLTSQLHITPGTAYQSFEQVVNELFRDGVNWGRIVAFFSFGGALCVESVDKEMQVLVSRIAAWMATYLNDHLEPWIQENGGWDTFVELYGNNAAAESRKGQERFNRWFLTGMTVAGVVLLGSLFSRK
T1 sequence (P10415 whole entry): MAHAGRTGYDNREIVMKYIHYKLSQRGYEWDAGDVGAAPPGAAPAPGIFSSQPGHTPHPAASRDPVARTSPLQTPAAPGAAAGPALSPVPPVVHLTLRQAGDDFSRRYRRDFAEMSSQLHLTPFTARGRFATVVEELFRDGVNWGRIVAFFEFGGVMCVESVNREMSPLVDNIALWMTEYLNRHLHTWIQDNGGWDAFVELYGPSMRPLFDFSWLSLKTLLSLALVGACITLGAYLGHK

With `CN(C)CC[C@H](CSc1ccccc1)Nc1ccc(S(=O)(=O)Nc2nc(Cl)nc3c2CCN(C2CCN(Cc4ccccc4-c4ccc(Cl)cc4)CC2)C3)cc1S(=O)(=O)C(F)(F)F` as the molecule, how does the CC50 (Toledo) read?
Its CC50 is 5.37 µM.

What about the solubility [1] of the same molecule?
Its solubility is 22 µM (≈ 21.2 µg/mL).

And the IC50 (Bcl-2-like protein 1)?
The IC50 was 0.02 µM.

What about the IC50 [2] of the same molecule?
The IC50 was 0.032 µM.

What about the Kd [3] of the same molecule?
The Kd was 0.017 µM.

For `CN(C)CC[C@H](CSc1ccccc1)Nc1ccc(S(=O)(=O)Nc2nc(C(F)(F)F)nc3c2CCN(C2CCN(Cc4ccccc4-c4ccc(Cl)cc4)CC2)C3)cc1S(=O)(=O)C(F)(F)F`, which CC50 (Toledo) is on record?
Its CC50 is 3.9 µM.

And the solubility [1]?
Its solubility is 36 µM (≈ 35.9 µg/mL).

What about the IC50 (Bcl-2-like protein 1) of the same molecule?
Its IC50 is 0.062 µM.

And the IC50 [2]?
The IC50 was 0.046 µM.

What about the Kd [3] of the same molecule?
The Kd was 0.01 µM.

What does the source list for `CN(C)CC[C@H](CSc1ccccc1)Nc1ccc(S(=O)(=O)NC(=O)c2ccc(N3CCN(Cc4ccccc4-c4ccc(Cl)cc4)CC3)cc2)cc1[N+](=O)[O-]` [ABT 737]?
CC50 (Toledo): 0.06 µM; solubility [1]: 7 µM (≈ 5.69 µg/mL)

What does the source list for `O=S(=O)(Nc1nnc2n1CCN(C1CCN(Cc3ccccc3-c3ccc(Cl)cc3)CC1)C2)c1ccc(N[C@H](CCN2CCOCC2)CSc2ccccc2)c(S(=O)(=O)C(F)(F)F)c1`?
CC50 (Toledo): 15.9 µM; solubility [1]: 9 µM (≈ 8.64 µg/mL); IC50 [2]: 0.317 µM

With `O=[N+]([O-])c1cc(S(=O)(=O)Nc2cccc3cc(N4CCN(Cc5ccccc5-c5ccc(Cl)cc5)CC4)ccc23)ccc1N[C@H](CCN1CCOCC1)CSc1ccccc1` as the molecule, how does the CC50 (Toledo) read?
The CC50 was over 30 µM.

And the IC50 [2]?
Its IC50 is over 4 µM.

Which CC50 (Toledo) does the source give for `CN(C)CC[C@H](CSc1ccccc1)Nc1ccc(S(=O)(=O)Nc2nnc3n2CCN(C2CCN(Cc4ccccc4-c4ccc(Cl)cc4)CC2)CC3)cc1S(=O)(=O)C(F)(F)F` here?
Its CC50 is 3.47 µM.

And the solubility [1]?
The solubility was 87 µM (≈ 81 µg/mL).

And the IC50 [2]?
Its IC50 is 0.025 µM.

And the Kd [3]?
Its Kd is 0.005 µM.

Which results are given for `CN(C)CC[C@H](CSc1ccccc1)Nc1ccc(S(=O)(=O)Nc2cccc3cc(N4CCN(Cc5ccccc5-c5ccc(Cl)cc5)CC4)cnc23)cc1[N+](=O)[O-]`?
CC50 (Toledo): 3.95 µM; solubility [1]: 44 µM (≈ 36.8 µg/mL); IC50 [2]: 0.068 µM

For `O=S(=O)(Nc1ncnc2c1CN(C1CCN(Cc3ccccc3-c3ccc(Cl)cc3)CC1)C2)c1ccc(N[C@H](CCN2CCOCC2)CSc2ccccc2)c(S(=O)(=O)C(F)(F)F)c1`, which CC50 (Toledo) is on record?
Its CC50 is 107 µM.

What about the solubility [1] of the same molecule?
The solubility was 70 µM (≈ 67 µg/mL).

What about the IC50 [2] of the same molecule?
The IC50 was 0.74 µM.

What does the source list for `CN(C)CC[C@H](CSc1ccccc1)Nc1ccc(S(=O)(=O)Nc2ncnc3c2CCN(C2CCN(Cc4ccccc4-c4ccc(Cl)cc4)CC2)C3)cc1S(=O)(=O)C(F)(F)F`?
bioavailability [4]: < 5%; AUC (Rattus norvegicus): 0.232 µM·h; Vd [5]: 8.6 L/kg; clearance [6]: 68 mL/min/kg; CC50 (Toledo): 0.298 µM; solubility [1]: 64 µM (≈ 59.4 µg/mL); IC50 (Bcl-2-like protein 1): 0.024 µM; IC50 [2]: 0.019 µM; Kd [3]: 0.007 µM

With `CC(c1ccccc1-c1ccc(Cl)cc1)N1CCC(N2CCc3c(ncnc3NS(=O)(=O)c3ccc(N[C@H](CCN(C)C)CSc4ccccc4)c(S(=O)(=O)C(F)(F)F)c3)C2)CC1` (some centres not stated) as the molecule, how does the AUC (Rattus norvegicus) read?
The AUC was 0.19 µM·h.

What about the Vd [5] of the same molecule?
Its Vd is 5.28 L/kg.

And the clearance [6]?
Its clearance is 89 mL/min/kg.

What about the CC50 (Toledo) of the same molecule?
Its CC50 is 0.113 µM.

What about the solubility [1] of the same molecule?
The solubility was 31 µM (≈ 29.2 µg/mL).

What about the IC50 (Bcl-2-like protein 1) of the same molecule?
The IC50 was 0.115 µM.

What about the Kd [3] of the same molecule?
The Kd was 0.002 µM.

Which Ratio [7] does the source give for `CN(C)CC[C@H](CSc1ccccc1)Nc1ccc(S(=O)(=O)Nc2nnc3cc(N4CCN(Cc5ccccc5-c5ccc(Cl)cc5)CC4)cnn23)cc1[N+](=O)[O-]` here?
The Ratio was 4.

And the CC50 (Toledo)?
Its CC50 is 4.8 µM.

What about the solubility [1] of the same molecule?
Its solubility is 31 µM (≈ 25.7 µg/mL).

What about the IC50 [2] of the same molecule?
The IC50 was 0.025 µM.

What about the Kd [3] of the same molecule?
The Kd was 0.008 µM.

For `CN(C)CC[C@H](CSc1ccccc1)Nc1ccc(S(=O)(=O)NC2=NS(=O)(=O)c3cc(N4CCN(Cc5ccccc5-c5ccc(Cl)cc5)CC4)ccc32)cc1[N+](=O)[O-]`, which AUC (Rattus norvegicus) is on record?
The AUC was 761 nmol/h.

What about the Vd [5] of the same molecule?
Its Vd is 0.09 L/kg.

And the clearance [6]?
The clearance was 25 mL/min/kg.

And the CC50 (Toledo)?
The CC50 was over 30 µM.

What about the solubility [1] of the same molecule?
Its solubility is under 5 µM.

What about the IC50 [2] of the same molecule?
The IC50 was 0.017 µM.

And the Kd [3]?
Its Kd is 0.014 µM.

Which CC50 (Toledo) does the source give for `CN(C)CC[C@H](CSc1ccccc1)Nc1ccc(S(=O)(=O)Nc2ncnc3c2CCN(C2CCN(Cc4cc(F)ccc4-c4ccc(Cl)cc4)CC2)C3)cc1S(=O)(=O)C(F)(F)F` here?
The CC50 was 0.197 µM.

And the solubility [1]?
The solubility was 25 µM (≈ 23.7 µg/mL).

What about the IC50 (Bcl-2-like protein 1) of the same molecule?
Its IC50 is 0.074 µM.

And the IC50 [2]?
Its IC50 is 0.033 µM.

What about the Kd [3] of the same molecule?
The Kd was 0.003 µM.

For `CN(C)CC[C@H](CSc1ccccc1)Nc1ccc(S(=O)(=O)Nc2ncnc3c2CCN(C2CCN(Cc4cc(F)ccc4-c4ccc(Cl)cc4)CC2)C3=O)cc1S(=O)(=O)C(F)(F)F`, which CC50 (Toledo) is on record?
Its CC50 is over 30 µM.

And the solubility [1]?
Its solubility is 63 µM (≈ 60.5 µg/mL).

And the IC50 (Bcl-2-like protein 1)?
Its IC50 is 0.022 µM.

And the IC50 [2]?
Its IC50 is 0.142 µM.

What about the Kd [3] of the same molecule?
The Kd was 0.104 µM.

With `CN(C)CC[C@H](CSc1ccccc1)Nc1ccc(S(=O)(=O)Nc2nn(C)c3nc(N4CCN(Cc5ccccc5-c5ccc(Cl)cc5)CC4)ncc23)cc1[N+](=O)[O-]` as the molecule, how does the CC50 (Toledo) read?
Its CC50 is over 30 µM.

What about the IC50 [2] of the same molecule?
The IC50 was 8.5 µM.
